A selection: hits, their analogues and other compounds. The true share with any hit is near 3.3%.
mABHD4 FP – inhibitors of mouse ABHD4; Q8VD66; purified mABHD4, FP-Rh probe fluorescence polarization; inhibition, % at 8.92 µM; 370,000 compounds, 0.54% hits; AID 720543;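 active = inhibition exceeding the mean over every tested compound plus 3 SD, cut at about 30% in these data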;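 note: 0% = plate median of compound wells and 100% = S159A mutant with DMSO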
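Material: mouse ABHD4 enzyme, wild type; Benchmarks: S159A mutant high control, sample median low control; Buffer or medium: HEPES pH 7.0, NaCl, Pluronic buffer; Signal: fluorescence polarization; Read-out: percent inhibition of probe binding, normalized to plate controls; Timing: pre-incubation 45 min, probe exposure 60 min, at 25 °C; Dosing: 8.92 µM, single dose.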
SIAE inh – inhibitors of human sialic acid acetylesterase SIAE | AID 1053197 | inhibition, % at 9.66 µM | 370,000 compounds, 0.69% hits | SIAE FP-Rh probe binding, fluorescence polarization;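 active = inhibition above a cutoff: mean of compounds within the control limits plus 3 SD of those, cut at about 17% in these data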;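 note: 0% = plate median of compound wells and 100% = probe without SIAE protein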
PRMT1 inh – blocks human protein arginine methyltransferase 1 | Q99873 | inhibition, % at 2.79 µM | AID 652257 | 370,000 compounds, 1.3% hits | recombinant PRMT1, activity-based probe fluorescence polarization;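 active = inhibition above about 21% made by adding two undisclosed values, limit read from the data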
Target sequence (Q99873 whole entry, looked up): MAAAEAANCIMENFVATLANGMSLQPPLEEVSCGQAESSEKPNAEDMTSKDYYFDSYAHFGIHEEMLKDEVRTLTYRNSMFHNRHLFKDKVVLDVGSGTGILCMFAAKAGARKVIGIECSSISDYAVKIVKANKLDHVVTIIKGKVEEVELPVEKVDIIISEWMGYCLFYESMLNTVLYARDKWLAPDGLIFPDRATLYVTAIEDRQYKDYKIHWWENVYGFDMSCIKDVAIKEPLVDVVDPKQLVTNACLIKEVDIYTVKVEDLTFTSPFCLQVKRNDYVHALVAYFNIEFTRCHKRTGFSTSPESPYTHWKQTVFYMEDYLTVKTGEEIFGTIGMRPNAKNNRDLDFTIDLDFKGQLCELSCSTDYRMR
HTRA1 inh – blocks human HTRA1 serine peptidase | inhibition, % at 5.96 µM | recombinant HTRA1, FP-rhodamine activity-based probe, fluorescence polarization | 340,000 compounds, 0.5% hits | Q92743 | AID 504803; in the data active = inhibition above about 36%;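 note: 0% = enzyme with DMSO and 100% = wells lacking enzyme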
rCAG RNA binder – r(CAG) repeat RNA binding; inhibition, % at 3 µM; TO-PRO-1 dye displacement fluorescence; 370,000 compounds, 1.3% hits;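 active = inhibition above the plate cutoff, the mean of all test compounds on that plate plus 3 SD, cut at about 35% in these data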;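 note: 0% = DMSO alone and 100% = 100 µM mitoxantrone as full dye displacement; higher means more dye released from RNA so lower well fluorescence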
mABHD4 conf – confirmation of mouse ABHD4 inhibitors; shares compounds with mABHD4 FP; 1,800 compounds, 55% hits; inhibition, % at 8.92 µM; purified mABHD4, FP-Rh probe fluorescence polarization;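 active = mean inhibition across replicates above the hit cutoff set in the primary screen, cut at about 30% in these data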;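 note: 0% = wild-type ABHD4 with DMSO and 100% = catalytically dead S159A mutant with DMSO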
* marks the source's active call; other numbers are inactive results; . = no result shown; + = active, no number.

SMILES	mABHD4 FP	SIAE inh	PRMT1 inh	HTRA1 inh	rCAG RNA binder	mABHD4 conf
Cc1nn(-c2cccc(Cl)c2)c2c1C(c1cccnc1)C(C#N)=C(N)O2 (stereo not drawn)	31*	10	2	23	20	6
CCC[C@@H](CN1CCC[C@H]1CN1C(N)=NC[C@H]1CC(C)C)N1C[C@@H](Cc2ccccc2)N(CCCC2CCCC2)C1=N	34*	15	3	-5	9	26
O=C(O)c1cc(NN=Nc2cccc(S(=O)(=O)O)c2)cc([N+](=O)[O-])c1	39*	-10	2	3	6	35*
CN1C(=O)C[C@@](C#N)(C(=O)NCc2ccccc2)[C@H]1c1ccccc1	1	-2	0	.	0	.
O=C(CSc1nc(O)c(Cc2ccccc2)c(=O)[nH]1)N1CCOCC1	-6	0	-3	8	3	.
N#CCC(=O)Nc1ccc(C(=O)OCC(=O)Nc2ccccc2Sc2ccccc2)cc1	52*	8	1	.	18	-77
Nn1c(SCC(=O)Nc2ccc(OCc3ccccc3)cc2)nnc1-c1cc(-c2ccc(Cl)cc2)n[nH]1	-3	5	2	.	9	.
COc1ccc(OC)c(S(=O)(=O)CC(=O)c2cc3ccc(OC)cc3oc2=O)c1	.	.	.	0	.	.
Cc1ccc(C(=O)N2CCN(c3ccc(NC(=O)c4cccnc4)cc3)CC2)cc1	-11	9	0	-1	-9	.
O=C(NNC(=O)c1cc(O)c(O)c(O)c1)NC1CCCCC1	31*	-3	15	24	7	16
O=C(CSC1=NNC(c2ccccn2)S1)Nc1ccc(C(F)(F)F)cc1 (stereo not drawn)	39*	-3	24*	20	12	-9
Cc1ccc(S(=O)(=O)N/N=C/c2ccc(O)c(O)c2)cc1[N+](=O)[O-]	40*	9	0	21	6	14
CC[C@@H](C)[C@@H]1CN([C@@H](CN2CCC[C@H]2CN2C(N)=NC[C@H]2CC(C)C)C(C)C)C(=N)N1CCc1ccc(Cl)c(Cl)c1	35*	6	2	9	9	46*
Cc1ccc(C=C2C(=O)c3ccccc3C2=O)o1	10	-18	12	2	14	.
COc1cccc(Nc2ccc(C(=O)O)cc2[N+](=O)[O-])c1	36*	4	-2	1	0	47*
COc1ccc(S(=O)(=O)NCc2ccncc2)cc1NC(=O)c1ccc(Cl)cc1	-1	4	-1	-7	3	.
COc1ccc([C@H]2C[C@H](n3cc(-c4ccc(F)cc4)nn3)[C@@H](O)CN2CC2CCCCC2)cc1	-12	-17	-9	-75	6	.
O=[N+]([O-])c1ccccc1S(=O)(=O)N1CCCC(C(F)(F)F)C1 (stereo not drawn)	9	-4	4	-4	2	.
CCC[C@@H](CN1CCC[C@H]1CN1C(N)=NC[C@@H]1Cc1ccccc1)N1C[C@@H]([C@H](C)CC)N(CCCC2CCCC2)C1=N	.	.	.	5	.	.
O=C(O)c1cccc(NC(=O)c2cn(-c3ccccc3)nc2-c2ccc([N+](=O)[O-])cc2)c1	-18	-15	0	-6	14	.
CC(=O)c1sc2nc(-c3ccco3)ccc2c1N	31*	9	52*	.	35	12
O=C(CS(=O)c1ccc(C(F)(F)F)cc1[N+](=O)[O-])Oc1ccccc1 (stereo not drawn)	7	-3	3	-5	-5	.
Cc1ccccc1NS(=O)(=O)c1ccc(-c2ccc(=O)[nH]n2)o1	-1	4	-2	-4	2	.
CN1c2ccsc2/C(=N/NC(=O)c2c(F)cccc2F)CS1(=O)=O	-12	-4	1	6	0	.
O=C(Nc1ccc(C(=O)O)cc1)/C(=C\c1ccco1)NC(=O)c1ccccc1	2	3	19	-4	3	.
SMILES	mABHD4 FP	SIAE inh	PRMT1 inh	HTRA1 inh	rCAG RNA binder	mABHD4 conf
CC(=O)Oc1cccc2c1C(=O)c1c(OC(C)=O)cc(C(=O)O)cc1C2=O	48*	4	18	2	0	18
CNc1sc(C(=O)c2ccc(F)cc2)c(N)c1-c1nc2ccccc2s1	32*	-3	2	19	19	68*
O=C1C(=Cc2ccco2)C(=O)c2ccccc21	35*	3	35*	25	30	28
CC(=O)Nc1ccc(/C=C/c2ccc3cccc([N+](=O)[O-])c3n2)cc1	-9	-12	5	-16	20	.
Nc1ncnc2c1CN(Cc1ccccc1)CC2	72*	5	1	-3	2	-7
NS(=O)(=O)c1ccc(CCNC(=O)CN2C(=O)NC(c3ccccc3)(c3ccccc3)C2=O)cc1	49*	-2	-4	0	6	21
COc1cc(C2C(=O)c3ccccc3C2=O)ccc1O	28	-14	1	17	13	.
CCCCN1C(=O)/C(=C/C=C2\SCCN2C)SC1=S	33*	6	-46	11	-66	20
CC1(C)Cc2c(sc(NC(=O)c3ccco3)c2C#N)CO1	0	0	-3	4	0	.
CSc1ccc(CNc2ccc(Cl)cc2)cc1	+	-2	1	-3	-2	-6
CC(=O)Nc1ccc(Nc2c3c4c(cccc4n(C)c2=O)C(=O)c2ccccc2-3)cc1	31*	6	71*	21	-97	33*
Cc1ccccc1NC(=S)N1CCCCCC1	-1	0	0	-4	2	.
COc1ccc(C=NN=C2c3ccccc3-c3ccccc32)cc1OC	-4	-20	-8	-19	3	.
Cc1cc(C)nc(OC(C(=O)O)C(OCCC(C)C)(c2ccccc2)c2ccccc2)n1 (stereo not drawn)	35*	2	3	-2	21	47*
CCC[C@@H](CN1CCC[C@H]1CN1C(N)=NC[C@H]1CC(C)C)N1C[C@@H](Cc2ccccc2)N(CCc2ccc(Cl)c(Cl)c2)C1=N	30*	10	5	17	11	36*
C=C(C)Cn1c(SCC(=O)N/N=C(\C)c2ccc(Br)cc2)nnc1-c1ccc(Br)cc1	-10	-3	5	.	5	.
O=C1CC(c2ccccc2)Oc2ccc(Cl)cc21 (stereo not drawn)	-6	2	1	-14	1	.
CC1(C(=O)NS(=O)(=O)c2ccc(F)cc2F)CCN1C(=O)CCc1ccccc1 (stereo not drawn)	9	-2	-2	.	3	.
O=C(O)c1cc(NN=Nc2cccc([N+](=O)[O-])c2)cc([N+](=O)[O-])c1	69*	-17	6	-4	31	73*
COc1ccccc1N1CCN(CCCCOc2ccc(C)cc2C)CC1	31*	-3	4	3	-6	17
CCOC(=O)N1CCC(=NNc2nc3ccccc3s2)CC1	38*	4	-2	3	7	-3

Compound activity: PubChem, The Scripps Research Institute Molecular Screening Center
